MrgX1 antag – antagonists of human MrgX1 receptor. MRGX1-HEK293 calcium flux, Fluo-4, BAM8-22 antagonism; stronger effect = lower value. B-score at 10 µM. 310,000 tested, 1.3% active;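 active means calcium-response B-score plate-corrected more than 3 library SD below zero, starting fluorescence within 5 deviations, no agonist response on first addition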;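 further: peak minus trough fluorescence over baseline after final BAM8-22 challenge near maximal dose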
Target sequence (Q96LB2 whole entry, looked up): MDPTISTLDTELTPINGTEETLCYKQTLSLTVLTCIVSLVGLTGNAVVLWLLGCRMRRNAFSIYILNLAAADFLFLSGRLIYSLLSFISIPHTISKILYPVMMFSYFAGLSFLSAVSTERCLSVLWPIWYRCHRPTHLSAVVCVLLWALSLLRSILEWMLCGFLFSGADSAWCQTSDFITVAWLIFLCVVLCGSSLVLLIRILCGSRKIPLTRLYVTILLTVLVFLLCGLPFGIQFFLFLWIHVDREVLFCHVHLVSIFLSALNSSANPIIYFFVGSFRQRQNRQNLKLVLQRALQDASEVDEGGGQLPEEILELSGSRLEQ
RGS4 act – potentiators or activators of RGS4; HEK293 M3R/inducible RGS4, carbachol calcium flux Fluo4; stronger effect = lower value; 310,000 tested, 0.92% active; B-score at 10 µM;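 active means B-score of the integrated calcium signal more than 4 SD below the library mean, with starting fluorescence not abnormally high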;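 further: negative B-score means reduced calcium response which marks RGS4 activation or potentiation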
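System – HEK293 FlpIn-TREx cells, stable M3R, doxycycline-inducible RGS4 · Reagent – ECmax carbachol challenge · Times – compound preincubation 20 min at room temperature before agonist · Technique – Fluo4 fluorescence kinetic imaging of calcium · Measure – B score of integrated Fluo4 ratio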
MrgX1 allo act – allosterically activates human MrgX1 receptor signaling; 310,000 tested, 0.63% active; B-score at 10 µM; MrgX1-HEK293, Fluo-4 calcium flux, FDSS; stronger effect = higher value;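 active means plate-corrected calcium response at least 3 library SD above typical, normal starting fluorescence, not activating the receptor alone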;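 further: compound read alongside a low EC10 to EC30 dose of BAM8-22 agonist; peak minus trough fluorescence over baseline measured at the second addition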
MrgX1 ag – human MrgX1 receptor agonism, primary screen; B-score at 10 µM; Q96LB2; AID 588627; 310,000 tested, 0.44% active; MrgX1-HEK293 cells, Fluo-4 calcium fluorescence, agonist mode; stronger effect = higher value;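 active means calcium response B-score plate-corrected fluorescence ratio at least 3 library SD, with starting fluorescence B-score inside 5 SD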
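Material – MrgX1-expressing HEK293 cells · Input – 15,000 cells seeded per well · Dosing – compound as first of three additions · Times – overnight seeding, then 1 h dark dye loading · Measured by – kinetic Fluo-4 NW fluorescence of intracellular calcium · Read-out – B-scored fluorescence response ratio · Benchmarks – positive and negative control wells on each plate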
RGS4 inh – inhibitors of human RGS4; HEK293 M3R/RGS4 inducible, Fluo-4 calcium flux; stronger effect = higher value; triggered by carbachol at its EC20; B-score at 10 µM; 310,000 tested, 0.45% active;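 active means B-score, a plate-corrected calcium signal, over three deviations above library mean, with baseline fluorescence within five deviations of library mean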;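 further: RGS4 expression induced by doxycycline in cells with stable M3 receptor; B-score is computed from the integrated fluorescence ratio over baseline after carbachol; higher B-score means a larger calcium signal and so more RGS4 inhibition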
Target sequence (P49798 whole entry, looked up): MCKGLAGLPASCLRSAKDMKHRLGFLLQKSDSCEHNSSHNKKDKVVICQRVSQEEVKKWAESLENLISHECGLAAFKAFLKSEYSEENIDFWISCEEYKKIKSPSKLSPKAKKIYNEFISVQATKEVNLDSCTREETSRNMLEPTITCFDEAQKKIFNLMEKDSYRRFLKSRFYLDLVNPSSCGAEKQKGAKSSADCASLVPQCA
MrgX1 allo conf – confirmation of human MrgX1 receptor positive allosteric modulators; 1,200 tested, 13% active; MrgX1-HEK293, Fluo-4 calcium fluorescence, FDSS; activation (ratio percentage), % at 10 µM; shares compounds with MrgX1 allo act;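 active means ratio at least 3 SD above the weak peptide control, stable starting fluorescence, no direct agonism earlier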;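 further: compound followed by low BAM8-22 agonist challenge near EC20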
MrgX1 ant reconf – human MrgX1 receptor antagonism, re-confirmation screen. shares compounds with MrgX1 antag. MrgX1-HEK293, BAM8-22 calcium flux, Fluo-4; stronger effect = lower value. 2,300 tested, 19% active. remaining BAM8-22 calcium response % of control (stronger effect = lower value), % at 10 µM. AID 602420;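 active means remaining agonist calcium response no higher than 100% minus 3 SD of agonist-only control wells, with starting fluorescence near control levels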;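 further: agonist BAM8-22 given at a near maximal EC90 to ECmax level; peak minus minimum fluorescence divided by baseline after agonist addition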
HEK293 Ca flux – activity in parental HEK293 cells lacking MrgX1. shares compounds with MrgX1 antag. Fluo-4 calcium fluorescence, FDSS. fluorescence ratio F(max-min)/F0 at 10 µM. 4,000 tested, 2% active. AID 624111;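 active means duplicate-averaged calcium fluorescence ratio at least three times the standard deviation of buffer wells, a nonspecific response in parental cells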
HEK293 Ca counter – counter-screen for MrgX1 allosteric activators: effect in parental HEK293 cells | shares compounds with MrgX1 antag | parental HEK293 calcium flux, Fluo-4 fluorescence ratio; stronger effect = higher value | fluorescence ratio F(max-min)/F0 at 10 µM | AID 624114 | 4,000 tested, 0.4% active;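 active means calcium fluorescence ratio, averaged over duplicates, at least 3 SD of the buffer-well ratio, meaning a nonspecific response in receptor-free cells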;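 further: untransfected parental HEK293 lacking MrgX1 used as counterscreen for MrgX1 allosteric activators; fluorescence change taken during the second addition on a kinetic imager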
HEK293 Ca cntr2 – activity in parental HEK293 cells lacking MrgX1 receptor; shares compounds with MrgX1 antag; Fluo-4 calcium fluorescence (FDSS); stronger effect = higher value; fluorescence ratio F(max-min)/F0 at 10 µM; 4,000 tested, 8.7% active; AID 624115;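 active means calcium fluorescence ratio at least three times the spread of buffer wells, meaning a non-specific response in parental cells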
Of the large screens only hits and unclear results are named; the others gave an inactive call (follow-up assays come after a bar, where shown). Sampled rows, rich in hits. Any-hit rate of the full collection: about 3.5%.

Cc1ccc(OCC(=O)O/N=C(\N)c2ccncc2)c(C)c1	none
CCOc1ccc(S(=O)(=O)Nc2cccc(C(=O)NCC3CCCO3)c2)cc1 (stereo unspecified)	none
COc1ccc(/C=N/NC(=O)c2nnn(-c3nonc3N)c2-c2cccs2)cc1OC	none
CC(=O)NC(Cc1ccc(F)cc1)C(=O)NC1CCN(C(=O)Nc2ccc(F)cc2)CC1 (stereo unspecified)	MrgX1 allo act 59 | MrgX1 allo conf inactive | HEK293 Ca flux inactive | HEK293 Ca counter inactive | HEK293 Ca cntr2 inactive
CCOC(=O)C1CCCN(C(=O)c2sc3nc(-c4ccc(F)cc4)cn3c2C)C1 (stereo unspecified)	MrgX1 allo act 7.33 | MrgX1 allo conf 14.0% | HEK293 Ca flux inactive | HEK293 Ca counter inactive | HEK293 Ca cntr2 inactive
COc1ccc(NC(=O)CN(C)C(=O)c2c(C)nn(Cc3ccccc3)c2C)cc1	none
Cc1ccc(Nc2nc(-c3cccnc3)cs2)cc1C	MrgX1 allo act 6.5 | MrgX1 allo conf inactive | HEK293 Ca flux inactive | HEK293 Ca counter inactive | HEK293 Ca cntr2 inactive
O=C(Cn1cc2c(n1)CCCC2)Nc1ccccc1Br	MrgX1 allo act 22 | MrgX1 allo conf inactive | HEK293 Ca flux inactive | HEK293 Ca counter inactive | HEK293 Ca cntr2 inactive
Cc1ccc(NC(=O)COC(=O)C2C3CC4OC(=O)C2C4C3)cc1 (stereo unspecified)	MrgX1 allo act 25.7 | MrgX1 allo conf inactive | HEK293 Ca flux inactive | HEK293 Ca counter inactive | HEK293 Ca cntr2 inactive
Cc1ccc(S(=O)(=O)NCCc2ccccc2)cc1	none
O=C(C1=NN[C@@H]2C(=O)N(c3cccc(C(F)(F)F)c3)C(=O)[C@H]12)c1cnccn1	none
CC(C)(C)C(=O)c1cnc(Nc2ccccc2Cl)s1	MrgX1 allo act 7.1 | MrgX1 allo conf inactive | HEK293 Ca flux inactive | HEK293 Ca counter inactive | HEK293 Ca cntr2 inactive
CCCN(C(=O)COC(=O)CCOc1ccccc1C)c1c(N)n(Cc2ccccc2)c(=O)[nH]c1=O	none
Cc1ccc(C)n1-n1cnc2sc(-c3ccccc3)cc2c1=O	MrgX1 allo act 7.75 | MrgX1 allo conf inactive | HEK293 Ca flux inactive | HEK293 Ca counter inactive | HEK293 Ca cntr2 inactive
CC/C(=C\C(=O)c1cccnc1)Nc1ccc(C)c(C)c1	MrgX1 allo act 8.7 | MrgX1 allo conf inactive | HEK293 Ca flux inactive | HEK293 Ca counter inactive | HEK293 Ca cntr2 inactive
CCOc1ccc(OCc2ccc(C(=O)N3CCCCC3)o2)cc1	none
COc1ccc(N2C(=O)C(Cl)=C(NCc3ccccc3)C2=O)cc1	none
COC1(c2cc(-c3ccccc3)nc(N)n2)CCCCC1	MrgX1 allo act 31 | MrgX1 allo conf 28% | HEK293 Ca flux inactive | HEK293 Ca counter inactive | HEK293 Ca cntr2 inactive
COc1ccc2nccnc2c1[N+](=O)[O-]	none
Cc1ccsc1C(=O)N1CCc2ccccc2C1	none
Cc1ccccc1NC(=O)C12CC3CCC1(C)C3(C)CO2 (stereo unspecified)	MrgX1 allo act 6.9 | MrgX1 allo conf inactive | HEK293 Ca flux inactive | HEK293 Ca counter inactive | HEK293 Ca cntr2 inactive
COC(=O)Cn1ncc2c3ccccc3n(Cc3ccccc3)c2c1=O	none
CN1CCN(C(=O)/C=C/c2ccc([N+](=O)[O-])o2)CC1	none (no result: MrgX1 antag, MrgX1 allo act, MrgX1 ag)
Cc1ccc(C(=O)NCC#N)cc1	none
CC/C(=N\Nc1ccc([N+](=O)[O-])cc1)c1ccccc1	none

From PubChem
